In the library only some 3% were active in any assay of this set; here they are far more common.
HNF4A DNA FP: change in binding of human HNF4 alpha to DNA | hit rate 0.3% among 360,000 | HNF4a-FITC DNA binding, fluorescence polarization, 1 h | activity change, % at 10 µM | P41235; in the data active = activity change above about 30%, passing the limit was not always enough
Myeloid diff 2: myeloid differentiation induction; hit rate 1% among 360,000; calls only at 10 µM; AID 624256; ER-HoxA9 myeloid progenitors, lysozyme-GFP differentiation, flow cytometry;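 active = normalized GFP-positive differentiation at or above the plate's own cutoff, the solvent-only control mean plus 3 SD; inconclusive = no clear call, values can overlap the other calls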;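 note: cells exposed to compound for four days before flow analysis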
DSG3 Ab inh: inhibitors of pemphigus antibody binding to human desmoglein-3; binding (percent of control), % at 10 µM; DSG3-coupled beads, scFv-anti-DSG3-GFP binding, flow cytometry; stronger effect = lower value; hit rate 0.48% among 310,000; AID 588358;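 active = binding more than 3 SD below its plate's average and above zero; inconclusive = below that plate limit but binding exactly zero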
Granule exo inh: blocks lytic granule exocytosis; hit rate 0.66% among 360,000; inhibition, % at 10 µM; TALL-104 LAMP-1 surface exposure, flow cytometry; cells stimulated with thapsigargin and PMA; AID 651702;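 active = inhibition above about 55%, limit read from the data; inconclusive = no clear call, values can overlap the other calls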
H9c2 protect: modulators protecting cardiomyocytes from myocardial damage. H9c2 cardiomyocytes, H2O2 injury protection, ATPLite, 2 h. protection from H2O2 cell death, % at 20 µM. hit rate 0.63% among 360,000. AID 588492;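 active = compounds giving at least 50% protection of heart cells from peroxide-induced death in the single-dose screen, raw or plate-pattern-corrected value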
SENP1 inh: inhibitors of human SENP1 SUMO protease catalytic domain | Q9P0U3 | recombinant SENP1 catalytic domain, CyPet-SUMO1-YPet FRET cleavage | inhibition, % at 10 µM | hit rate 0.21% among 360,000 | AID 624204;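 active = inhibition at least 30% at 10 µM, raw YFP signal under a set limit, fluorescence ratio 0.5 to 1.5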
Target sequence (Q9P0U3 419-644 limits assumed): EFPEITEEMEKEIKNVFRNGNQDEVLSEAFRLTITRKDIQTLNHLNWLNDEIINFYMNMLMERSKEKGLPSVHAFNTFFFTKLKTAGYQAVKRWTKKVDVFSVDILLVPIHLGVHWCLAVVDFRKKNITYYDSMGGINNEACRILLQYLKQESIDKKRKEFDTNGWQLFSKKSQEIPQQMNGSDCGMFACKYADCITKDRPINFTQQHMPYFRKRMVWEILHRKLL
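Assay system – human recombinant His6-tagged SENP1 catalytic domain enzyme · Input – SENP1 enzyme, 20 pM final · Buffer or medium – Tris pH 8 buffer plus EDTA, NaCl, BME, BSA, NP40, catalase · Schedule – 50 min reaction at room temperature · Technique – FRET read of cyan and yellow fluorescence · Control set – no-enzyme wells low, DMSO-plus-enzyme wells high control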
Large screens that a line does not name were inactive.

O=C(CC1Nc2cccc3cccc(c23)NC1=O)Nc1ccc(F)cc1 (centres undefined)	none
CN(C)C(=O)C1C2NC(=S)N(c3cccc(Cl)c3)C1(C)Oc1ccc(Cl)cc12 (centres undefined)	H9c2 protect 56.5
O=C(NCCN1CCOCC1)c1cc(S(=O)(=O)NCCCN2CCCC2=O)ccc1Cl	none
CCOC(=O)C1(Cc2cccc(OC)c2)CCN(Cc2cccc(OC)c2O)CC1	none
c1ccc2c(c1)ncc1cccn12	none
CCOC(=O)CSc1nc2ccccc2c(=O)[nH]1	H9c2 protect 58
CCOC(=O)c1ccc(-c2ccc(N3C(c4ccsc4)=Cc4ccc(F)cc4C3c3c[nH]c4ccc(C#N)cc34)cc2)cc1F (centres undefined)	none (no result: DSG3 Ab inh, H9c2 protect)
Cc1cccc(Cn2c(NCC(C)O)nc3c2c(=O)n(C)c(=O)n3C)c1 (centres undefined)	none
O=C1c2ccccc2-c2onc3ccc(Oc4ccccc4)c1c23	Granule exo inh 85 (no result: Myeloid diff 2)
Cc1cc2c(C)cc(=O)[nH]c2cc1NC(=O)CCl	none
CCOC(=O)c1sc(=NC(=O)c2ccccc2Br)n(C)c1C	DSG3 Ab inh 68
CCCCc1ccc(-c2csc(/C(C#N)=C/c3ccc(C)o3)n2)cc1	HNF4A DNA FP 42.4 (no result: DSG3 Ab inh)
Cc1ccc(C(=O)Nc2nc(-c3ccccn3)cs2)cc1S(=O)(=O)N1CCOCC1	Myeloid diff 2 inconclusive, H9c2 protect 73
C/C(=N\NC(=O)c1cc(-c2cccnc2)nc2ccccc12)c1ccccc1O	Myeloid diff 2 inconclusive, H9c2 protect 60
N#Cc1ccc(CSc2nnc(-c3c[nH]c4ccccc34)n2-c2ccccc2)cc1	Granule exo inh 96
c1ccc(-c2nc(-n3nc4ccccc4n3)nc3ccccc23)cc1	Granule exo inh 65.3
CC1CC(C)C(=NNC(N)=O)C(C(O)CC2CCC(=O)NC2=O)C1 (centres undefined)	Myeloid diff 2 inconclusive
Cc1ccc(-c2ccc(/C=C3\C(=O)ON=C3c3ccccc3)o2)c([N+](=O)[O-])c1	Granule exo inh 105.6
CN(CC(=O)Nc1ccccc1Cl)C(=O)COC(=O)c1ccc([N+](=O)[O-])cc1Cl	none
COc1ccc2oc(C(=O)N3CCN(S(=O)(=O)c4c(C)c(C)cc(C)c4C)CC3)c(C)c2c1	none
O=C(Cn1c(=O)cnc2ccccc21)Nc1cc(Cl)ccc1N1CCOCC1	Myeloid diff 2 active
Cc1cccc(C(=O)N2CCC(=O)N([C@H](COCc3cccc(C(F)(F)F)c3)Cc3ccccc3)CC2)c1	none (no result: DSG3 Ab inh, H9c2 protect)
COc1cccc(Cn2c(NCc3cccnc3)nc3c2c(=O)n(C)c(=O)n3C)c1	Myeloid diff 2 active
COCCOCC(=O)Nc1ccc(S(=O)(=O)Nc2cc(C)nc(C)n2)cc1	Myeloid diff 2 active
COc1cc(/C=C2/SC(=S)N(CC3CCCO3)C2=O)ccc1O (centres undefined)	HNF4A DNA FP 41
CCn1c(-c2csc(-c3ccc(Cl)cc3)n2)n[nH]c1=S	none
O=C(O)c1cccc(-n2cccc2/C=C/[N+](=O)[O-])c1	DSG3 Ab inh 24.3
C[C@]12C[C@H](O)[C@@H]3c4ccc(O)cc4CCC3[C@@H]1CCC2=O (some centres undefined)	none
Cc1cc(C(=O)N/N=C/c2c(CO)cnc(C)c2O)c2ccccc2n1	H9c2 protect 55.3
CN(Cc1ccccc1)C(=O)c1cccc(NC(=O)Cc2cccc(NC(=O)C3CCN(C(=O)C4CC4)CC3)c2)c1	Myeloid diff 2 active
C[C@]12CC[C@H]3C(=CCc4cc(O)ccc43)[C@@H]1CCC2=O	Myeloid diff 2 active
CC(C)c1ccc(S(=O)(=O)/N=C2/C=C(Sc3ncn[nH]3)C(=O)c3ccccc32)cc1	Granule exo inh 98.5 (no result: DSG3 Ab inh)
Cc1ccc(Nc2nc(N/N=C\c3ccc4c(c3)OCO4)nc(N3CCOCC3)n2)cc1	none
O=C(CSc1nc2[nH]ncc2c(=O)n1-c1ccccc1)c1ccc2c(c1)OCCO2	H9c2 protect 45.7
COc1ccc(C[C@@H]2OC3(C=CC(=O)C=C3)O[C@H]2Cc2ccc(OC)cc2)cc1	Myeloid diff 2 active, Granule exo inh 96
COc1ccccc1NC(=O)c1cc2c(=O)n(C)c3ccccc3c2n1C	none
CC(=Nc1ccccc1O)c1sc2ccccc2c1O	HNF4A DNA FP 38

Assay outcomes: PubChem BioAssay, several laboratories
